High-throughput results (PubChem)
Vif inh: blocks HIV Vif function; 340,000 compounds, 0.35% hits; inhibition, % at 7.49 µM; HEK293T cells, Vif self-association by quenched fluorescence, imaging, 24 h; AID 602346; in the data active = inhibition above about 50%, passing the limit was not always enough; inconclusive = no clear call, values can overlap the other calls; inactive = below about 31%
Wnt bcat act: activates Wnt/beta-catenin signaling in a reporter cell assay; activator, plate reader; activation, % at 9.35 µM; 300,000 compounds, 1.2% hits; in the data active = activation above about 30%, passing the limit was not always enough; inconclusive = no clear call, values can overlap the other calls;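 also: 0% = neutral control wells and 100% = positive control wells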
esBAF inh: blocks esBAF chromatin remodeling in mouse ES cells; Bmi1-luciferase knock-in reporter, 24 h; 100% = twice the neutral-well signal; reporter increase, % at 12.5 µM; 350,000 compounds, 2% hits; AID 602393; in the data active = activation above about 40%; inconclusive = no clear call, values can overlap the other calls;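 also: 0% = median of the plate's neutral control wells and 100% = double that signal; a rise in the Bmi1 reporter signal indicates esBAF inhibition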
Xi reactivation: activators of X-chromosome reactivation in mouse fibroblasts. AID 743238. 360,000 compounds, 0.055% hits. XiGFP mouse fibroblasts, % GFP-positive cells imaging, 3 d; cells co-treated with 5-aza-dC sensitizer; scaled so ellipticine positive control = 100%. activation, % at 7.58 µM;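 active = mean normalized replicate activation at least 10% and every replicate at or above 10%; inconclusive = only one of the two criteria met; inactive = mean below 10% and not all replicates reach 10%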;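 also: 0% = median of on-plate neutral control wells and 100% = ellipticine 6 µM median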
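material = 68-5-11 XiGFP fibroblast line | medium = DMEM plus 5-aza-dC sensitizer | schedule = 3 days compound exposure | benchmarks = positive control ellipticine, 6 µM final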
MITF act: increases MITF-driven TRPM1 promoter luciferase signal | SK-MEL-5 TRPM1-promoter luciferase, 24 h; % of positive control, neutral wells = 0 | activation, % at 12.5 µM | 300,000 compounds, 0.75% hits | AID 588334;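 active = mean activation of at least 80% with every replicate also reaching 80%; inconclusive = mean reaches 80% but some replicate falls short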;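 also: 0% = neutral control wells and 100% = parthenolide positive control wells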
Starred values were filed as active, the others as inactive; u = inconclusive; x = not tested or not shown. The list is not random: actives were taken first. Their share in the collection is about 2.6%.

SMILES	Vif inh	Wnt bcat act	esBAF inh	Xi reactivation	MITF act
C[C@@H]1CCCCO[C@H](CN(C)Cc2ccccc2)[C@H](C)CN([C@@H](C)CO)C(=O)c2cc(NC(=O)Nc3ccccc3)ccc2O1	x	x	0	0	x
C[C@H](NC(=O)C[C@H]1C[C@@H]2c3cc(NC(=O)CC4CC4)ccc3O[C@@H]2[C@H](CO)O1)c1ccccc1	x	x	-1	0	x
C[C@@H]1CN([C@H](C)CO)C(=O)c2cccc(NC(=O)c3cnccn3)c2O[C@H]1CN(C)C(=O)Nc1cccc2ccccc12	x	x	1	-1	x
CCCNC(=O)Nc1ccc2c(c1)OC[C@H](C)N(CC1CCCC1)C[C@H](C)[C@@H](OC)CN(C)C2=O	x	x	x	0	x
CN(C)c1ccc(N=Nc2ccc(C(=O)O)cc2)cc1	11	7	x	0	-65
COc1ccc(-c2c(C#Cc3ccsc3)c3ccccc3n2C)cc1	-2	12	45*	0	4
Fc1ccc(-c2nc3ccccc3[nH]2)cc1	-2	58*	70*	0	67
COc1cccc(CN(C(=O)c2cc3ccccc3oc2=O)C2CC2)c1	-10	u	57*	x	x
Cc1ccccc1C(=O)O/N=C(\N)c1ccncc1	0	40*	x	0	27
Cc1cccnc1NC(=O)Nc1ccccc1	-1	14	41	4	u
O=C(COc1ccc2c(c1)OCO2)Nc1ccc(Cl)cn1	-5	18	46*	0	84*
N#Cc1ccccc1N/C=C/C(=O)c1ccc(Cl)cc1	23	48*	-8	0	x
CCCNC(=O)Nc1nc2ccccc2s1	1	u	x	0	126*
CC(=O)c1ccc(N2CCN(C(=O)c3ccc(Cn4c(=S)[nH]c5ccc(N6CCOCC6)cc5c4=O)cc3)CC2)cc1	-12	4	61*	0	14
CS(=O)(=O)N1[C@@H](C#N)[C@@H](c2ccc(C#CC3CCCC3)cc2)[C@@H]1CO	x	x	-2	0	x
C[C@H](CO)N1C[C@H](C)[C@H](CN(C)S(=O)(=O)c2cccs2)Oc2c(NS(=O)(=O)c3cn(C)cn3)cccc2C1=O	x	x	-4	-1	x
N#CCC(=O)N/N=C\c1cc(Br)ccc1OC/C=C/c1ccccc1	12	u	22	2	93*
O=C(Nc1ccccc1)N1CCC(c2ccccc2)C1 (configuration not stated)	10	x	21	x	106*
COc1ccc2c(c1)N(C)/C(=C1/SC(=NCc3ccccc3)N(c3ccccc3)C1=O)S2	170*	-1	5	x	-1
CCOC(=O)/C=c1\s/c(=C\c2ccc3cc(OC)ccc3c2)c(=O)n1CC(=O)NCc1ccc2c(c1)OCO2	2	-4	x	28*	-8
C=CCn1c(=O)c(C(=O)Nc2ccccc2C(=O)OCC)c(O)c2ccccc21	-2	-1	1	x	-14
Cn1cccc1-c1cc(C(=O)N/N=C/c2ccccc2Cl)[nH]n1	-8	10	55*	0	86*
O=C(c1cc(-c2ccc(Cl)c(Cl)c2)on1)N1CCCCCC1	-12	22	59*	0	131*
CCOC(=O)N/N=C/c1ccc(Oc2ccccc2)cc1	-6	7	39	0	67
Cc1cccc(N2C(=O)CSC2c2cccnc2)c1 (configuration not stated)	10	-4	-10	x	2
SMILES	Vif inh	Wnt bcat act	esBAF inh	Xi reactivation	MITF act
O=C(O)CN1C(=O)/C(=C/C=C/c2ccccc2)SC1=S	0	49*	x	0	4
COc1cccc(-c2ccc3n(c2=O)C[C@H]2[C@H](CO)[C@@H](C(=O)NC4CCCC4)N[C@@H]32)c1	x	x	2	0	x
O=C(COc1ccc(S(=O)(=O)N2CCOCC2)cc1)NCCCn1ccnc1	2	1	7	0	1
O=C(C1CCCC1)N1CC(=O)N2[C@H](CO)[C@H](c3ccc(C#Cc4cccc(F)c4)cc3)[C@@H]2C1	x	x	x	0	x
Cc1ccc(C(=O)OCC(=O)c2c[nH]c3ccccc23)cc1	-2	9	x	0	44
O=C(COC(=O)c1ccc(S(=O)(=O)N2CCCCCC2)cc1)NCc1ccc(F)cc1	0	-4	-7	0	-1
COc1ccc(S(=O)(=O)Nc2cccc3c2O[C@@H](CN(C)Cc2ccc(Oc4ccccc4)cc2)[C@@H](C)CN([C@H](C)CO)C3=O)cc1	x	x	-5	0	x
NCCNC(=O)c1c(NC(=O)c2ccccc2)sc2c1CCCC2	3	1	68*	0	32
Clc1ccccc1N=C1NN=C(c2cccs2)CS1	-6	-1	66*	0	46
CN1CCN(C(=O)C[C@H]2CC[C@@H]3[C@H](COC[C@H](O)CN3CC3CCOCC3)O2)CC1	x	x	-4	0	x
CCC(=O)NC(c1ccccc1)c1nc2ccccc2[nH]1 (configuration not stated)	-11	x	49*	x	44
Cc1cc(C)n2nc(-c3ccccc3)cc2n1	-16	12	43*	0	12
Cn1c(O)c(/C=C2\C=Nc3ccccc32)sc1=Nc1ccc(C(=O)O)cc1	-12	-5	-3	0	-28
